Test results published in ChEMBL document CHEMBL1136733, “Pyrrolopyrazinedione-based inhibitors of human hormone-sensitive lipase” (J Med Chem, 2003).

Experiments:
Hormone-sensitive lipase [1] = biological target: T1, Hormone-sensitive lipase (Homo sapiens, UniProt Q05469); experiment: Inhibitory activity against Human Hormone-sensitive lipase (HSL) expressed in the baculovirus was determined by HSL [14 C] cholesteryl oleate assay
T1 sequence (Q05469 whole entry): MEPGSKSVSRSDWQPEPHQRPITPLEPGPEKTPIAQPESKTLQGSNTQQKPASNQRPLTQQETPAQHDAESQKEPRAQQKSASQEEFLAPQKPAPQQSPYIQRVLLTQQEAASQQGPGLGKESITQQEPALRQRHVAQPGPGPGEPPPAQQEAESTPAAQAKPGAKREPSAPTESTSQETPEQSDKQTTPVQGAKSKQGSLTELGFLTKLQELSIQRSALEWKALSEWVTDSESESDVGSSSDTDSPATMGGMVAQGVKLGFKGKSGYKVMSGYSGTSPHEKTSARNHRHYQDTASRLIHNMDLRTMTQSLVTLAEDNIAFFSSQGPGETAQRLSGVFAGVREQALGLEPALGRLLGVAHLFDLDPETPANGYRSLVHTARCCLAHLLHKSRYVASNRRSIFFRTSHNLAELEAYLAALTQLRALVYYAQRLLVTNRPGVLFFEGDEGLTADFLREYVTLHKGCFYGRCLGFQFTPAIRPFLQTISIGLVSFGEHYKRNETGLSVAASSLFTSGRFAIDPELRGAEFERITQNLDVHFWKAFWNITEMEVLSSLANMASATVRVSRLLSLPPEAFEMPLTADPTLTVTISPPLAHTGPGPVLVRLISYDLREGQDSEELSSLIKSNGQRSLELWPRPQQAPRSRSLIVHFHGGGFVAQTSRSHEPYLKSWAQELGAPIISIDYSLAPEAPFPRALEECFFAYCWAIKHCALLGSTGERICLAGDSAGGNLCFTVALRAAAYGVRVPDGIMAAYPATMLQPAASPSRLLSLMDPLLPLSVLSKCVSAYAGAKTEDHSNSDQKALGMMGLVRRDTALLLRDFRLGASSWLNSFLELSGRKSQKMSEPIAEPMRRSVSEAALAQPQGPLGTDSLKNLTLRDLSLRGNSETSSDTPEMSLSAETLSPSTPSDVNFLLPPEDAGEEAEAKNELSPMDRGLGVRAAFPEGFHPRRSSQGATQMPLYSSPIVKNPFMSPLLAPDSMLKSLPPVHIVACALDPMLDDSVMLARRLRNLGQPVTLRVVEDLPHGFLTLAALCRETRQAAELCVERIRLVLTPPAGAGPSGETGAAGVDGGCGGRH
Outline: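 Recombinant human HSL from Sf9/baculovirus expression, Ni-NTA purified. Substrate was a [14C]cholesteryl oleate emulsion. IC50 derived from 8-point concentration curves run in triplicate.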

Hormone-sensitive lipase [2] = biological target: T1, Hormone-sensitive lipase; experiment: Inhibitory activity against human hormone-sensitive lipase (HSL) expressed in the baculovirus was determined by p-nitrophenyl butyrate (PNPB) assay
Outline: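 Recombinant human HSL (His-tagged, Sf9/baculovirus, Ni-NTA purified), 10 ng per reaction in 20 mM KPO4 pH 7.4, 1 mM EDTA, 0.1% Triton X-100, 5 mM p-nitrophenyl butyrate, 5% DMSO. Incubated 1 h at 27 °C, absorbance read at 400 nm. Full 8-point IC50 curves run in triplicate.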

**Q.** Which IC50 (Hormone-sensitive lipase [1]) does the source give for `COC(=O)C1CC2(COCc3ccccc3)C(=O)N(CCCCc3ccccc3)CC(=O)N2C1c1ccco1` (configuration not stated) here?
**A.** Its IC50 is 260 nM.

**Q.** And the IC50 (Hormone-sensitive lipase [2])?
**A.** Its IC50 is 210 nM.
